From ChEMBL document CHEMBL4052615, “Discovery of 4-amino-3-arylsulfoquinolines, a novel non-acetylenic chemotype of metabotropic glutamate 5 (mGlu5) receptor negative allosteric modulators” (Eur J Med Chem, 2017) come the findings set out here.

What is called inhibition is the relative decrease from the control value, in per cent.

The assay has as its target Metabotropic glutamate receptor 5 (Homo sapiens, UniProt P41594). Kind of assay: Displacement of [3H]M-MPEP from mGluR5 (unknown origin) at 1 uM measured after 60 mins relative to control. In short, it runs like this:
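Rat cerebrocortical membranes or membranes from A18 cells expressing human mGlu5a, incubated with [³H]M-MPEP and test compound at 1 µM in 50 mM Tris pH 7.6 with 2 mM MgCl₂ and 2 mM CaCl₂, 60 min at 25°C. Non-specific binding was taken with […]. Result is % displacement, run in duplicate or triplicate.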
(In general: Loss of bound radioactivity is the signal in a displacement assay; it reports binding, not function.)

Metabotropic glutamate receptor 5, sequence (P41594 21-1212 limits assumed): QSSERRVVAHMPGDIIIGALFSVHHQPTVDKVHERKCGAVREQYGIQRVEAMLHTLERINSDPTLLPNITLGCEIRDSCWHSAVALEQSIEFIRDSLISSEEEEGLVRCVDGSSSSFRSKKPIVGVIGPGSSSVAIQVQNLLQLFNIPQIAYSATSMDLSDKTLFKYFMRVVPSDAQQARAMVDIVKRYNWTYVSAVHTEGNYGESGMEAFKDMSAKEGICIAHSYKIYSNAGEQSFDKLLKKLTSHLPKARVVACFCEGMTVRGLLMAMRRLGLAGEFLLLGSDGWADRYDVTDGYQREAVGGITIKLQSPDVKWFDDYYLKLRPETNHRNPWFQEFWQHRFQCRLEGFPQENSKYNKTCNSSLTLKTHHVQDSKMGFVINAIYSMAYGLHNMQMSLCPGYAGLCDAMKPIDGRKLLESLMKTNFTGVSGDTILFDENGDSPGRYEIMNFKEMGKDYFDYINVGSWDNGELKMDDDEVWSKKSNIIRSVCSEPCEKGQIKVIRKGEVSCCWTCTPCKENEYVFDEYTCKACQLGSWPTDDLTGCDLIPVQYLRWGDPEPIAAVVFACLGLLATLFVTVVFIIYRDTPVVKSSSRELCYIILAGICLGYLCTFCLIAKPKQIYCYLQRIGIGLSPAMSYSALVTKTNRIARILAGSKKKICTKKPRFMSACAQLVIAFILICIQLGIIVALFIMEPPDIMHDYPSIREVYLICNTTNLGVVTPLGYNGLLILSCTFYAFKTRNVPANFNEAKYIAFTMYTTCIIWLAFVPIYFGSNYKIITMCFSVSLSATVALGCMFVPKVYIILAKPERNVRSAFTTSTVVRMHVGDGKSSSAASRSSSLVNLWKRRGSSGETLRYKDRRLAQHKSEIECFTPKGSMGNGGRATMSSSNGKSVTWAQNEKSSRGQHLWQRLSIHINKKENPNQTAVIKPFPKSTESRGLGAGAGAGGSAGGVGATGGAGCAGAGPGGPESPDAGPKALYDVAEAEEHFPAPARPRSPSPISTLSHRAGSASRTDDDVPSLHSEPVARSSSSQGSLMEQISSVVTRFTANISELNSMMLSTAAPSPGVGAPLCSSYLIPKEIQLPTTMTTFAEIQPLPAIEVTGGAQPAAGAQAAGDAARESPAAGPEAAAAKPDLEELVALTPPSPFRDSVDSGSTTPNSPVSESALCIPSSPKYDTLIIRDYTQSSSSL

With `N#Cc1cccc(S(=O)(=O)c2cnc3cc(Cl)ccc3c2N2CCOCC2)c1`, the inhibition stood at 73%. Then `NS(=O)(=O)N1CCN(c2c(S(=O)(=O)c3cc(F)cc(F)c3)cnc3cc(F)ccc23)CC1`, with 6.4%; and `Cc1ccc2ncc(S(=O)(=O)c3cc(F)cc(F)c3)c(N3CCOCC3)c2c1`, with 34%; and `CC1CCN(c2c(S(=O)(=O)c3cccc(F)c3)cnc3cc(Cl)ccc23)CC1`, with 5.6 to 96%. Then `COc1cccc(S(=O)(=O)c2cnc3cc(Cl)ccc3c2N2CCOCC2)c1`, with 70%; and `CC1CCN(c2c(S(=O)(=O)c3ccc(Cl)cc3)cnc3cc(F)ccc23)CC1`, with 90%. As for `Cc1ccc(S(=O)(=O)c2cnc3cc(F)ccc3c2N2CCOCC2)cc1C`, the inhibition was 74%. For `COc1ccc2ncc(S(=O)(=O)c3ccc(Cl)cc3)c(N3CCC(C)CC3)c2c1`, the inhibition amounted to 91%.

As for `CC1CCN(c2c(S(=O)(=O)c3cccc(C#N)c3)cnc3ccc(F)cc23)CC1`, the inhibition amounted to 93%.

Take `COc1ccc2ncc(S(=O)(=O)c3ccc(C#N)cc3)c(N3CCOCC3)c2c1`: the inhibition worked out at 2%.

As to `COc1ccc2ncc(S(=O)(=O)c3ccc(C)c(Cl)c3)c(N3CCC(C)CC3)c2c1`, the inhibition stood at 85%.

With `COc1cccc(S(=O)(=O)c2cnc3ccc(F)cc3c2N2CCC(C)CC2)c1`, the inhibition worked out at 90%. On to `O=S(=O)(c1ccc(Cl)c(Cl)c1)c1cnc2cc(Cl)ccc2c1N1CCOCC1`, for which the inhibition was 86%. With `CC1CCN(c2c(S(=O)(=O)c3ccc(F)c(Cl)c3)cnc3c(F)cccc23)CC1`, the inhibition turned out to be 95%. For the molecule `N#Cc1ccc(S(=O)(=O)c2cnc3cc(Cl)ccc3c2N2CCOCC2)cc1`, the inhibition came out at 2%. Regarding `COc1ccc(S(=O)(=O)c2cnc3cc(Cl)ccc3c2N2CCOCC2)cc1`, the inhibition turned out to be 41%. Then `O=S(=O)(c1ccc(F)c(Cl)c1)c1cnc2c(F)cccc2c1N1CCOCC1`, with 83%; and `O=S(=O)(c1cc(F)cc(F)c1)c1cnc2cc(Cl)ccc2c1N1CCOCC1`, with 67%.

For the molecule `COc1cccc(S(=O)(=O)c2cnc3cc(F)ccc3c2N2CCC(C)CC2)c1`, the inhibition was 90%.

On to `O=S(=O)(c1ccc(F)c(F)c1)c1cnc2c(F)cccc2c1N1CCOCC1`, for which the inhibition was found to be 57%. With `Cc1ccc(S(=O)(=O)c2cnc3c(F)cccc3c2N2CCC(C)CC2)cc1F`, the inhibition came out at 93%.

As for `CC1CCN(c2c(S(=O)(=O)c3cccc(C#N)c3)cnc3ccc(Cl)cc23)CC1`, the inhibition was found to be 90%. Consider `Cc1ccc(S(=O)(=O)c2cnc3ccc(Cl)cc3c2N2CCC(C)CC2)cc1`, for which the inhibition turned out to be 95%.

In the case of `N#Cc1cccc(S(=O)(=O)c2cnc3ccc(Cl)cc3c2N2CCOCC2)c1`, the inhibition is 20%. The value for `COc1ccc2ncc(S(=O)(=O)c3ccc(C)c(Cl)c3)c(N3CCOCC3)c2c1` was 28%; that for `O=S(=O)(c1cccc(F)c1)c1cnc2ccc(Cl)cc2c1N1CCOCC1` was 0%.

`Cc1ccc2ncc(S(=O)(=O)c3ccc(F)c(F)c3)c(N3CCOCC3)c2c1`: the inhibition was determined as 24%. For the molecule `COc1cccc(S(=O)(=O)c2cnc3ccc(OC)cc3c2N2CCOCC2)c1`, the inhibition is 20%. With `N#Cc1ccc(S(=O)(=O)c2cnc3ccc(F)cc3c2N2CCOCC2)cc1`, the inhibition was -3%. `CC1CCN(c2c(S(=O)(=O)c3cccc(F)c3)cnc3ccc(F)cc23)CC1`: the inhibition amounted to 76%. Then `Cc1ccc2ncc(S(=O)(=O)c3cccc(Cl)c3)c(N3CCOCC3)c2c1`, with 44%; and `CC1CCN(c2c(S(=O)(=O)c3ccc(F)c(F)c3)cnc3ccc(F)cc23)CC1`, with 82%; and `COc1ccc2ncc(S(=O)(=O)c3ccc(C)cc3)c(N3CCC(C)CC3)c2c1`, with 90%. With `COc1cccc(S(=O)(=O)c2cnc3cc(Cl)ccc3c2N2CCC(C)CC2)c1`, the inhibition stood at 93%. The value for `O=S(=O)(c1cc(F)cc(F)c1)c1cnc2ccc(Cl)cc2c1N1CCOCC1` was 7%; that for `Cc1ccc2ncc(S(=O)(=O)c3ccc(C)c(F)c3)c(N3CCOCC3)c2c1` was 33%. For the molecule `O=S(=O)(c1ccccc1)c1cnc2ccc(Cl)cc2c1N1CCOCC1`, the inhibition was 18%. Then `O=S(=O)(c1ccc(F)c(F)c1)c1cnc2cc(Cl)ccc2c1N1CCOCC1`, with 49%; and `CC1CCN(c2c(S(=O)(=O)c3ccc(Cl)c(Cl)c3)cnc3cc(Cl)ccc23)CC1`, with 89%; and `O=S(=O)(c1cc(F)cc(F)c1)c1cnc2c(F)cccc2c1N1CCOCC1`, with 52%. The value for `Cc1ccc2ncc(S(=O)(=O)c3ccccc3)c(N3CCOCC3)c2c1` was 86%.

As to `COc1ccc(S(=O)(=O)c2cnc3cc(Cl)ccc3c2N2CCC(C)CC2)cc1Cl`, the inhibition worked out at 93%. Then `Cc1ccc(S(=O)(=O)c2cnc3cc(F)ccc3c2N2CCC(C)CC2)cc1C`, with 90%. Then `Cc1ccc2ncc(S(=O)(=O)c3cccc(F)c3)c(N3CCOCC3)c2c1`, with 10%; and `COc1ccc(S(=O)(=O)c2cnc3ccc(C)cc3c2N2CCC(C)CC2)cc1`, with 62%; and `COc1ccc2ncc(S(=O)(=O)c3cc(C)cc(C)c3)c(N3CCOCC3)c2c1`, with 11%. The value for `CC1CCN(c2c(S(=O)(=O)c3ccc(F)c(Cl)c3)cnc3cc(F)ccc23)CC1` was 94%; that for `COc1ccc(S(=O)(=O)c2cnc3ccc(Cl)cc3c2N2CCC(C)CC2)cc1OC` was 61%; that for `CC1CCN(c2c(S(=O)(=O)c3cc(Cl)cc(Cl)c3)cnc3c(F)cccc23)CC1` was 82%. For the molecule `Cc1ccc2ncc(S(=O)(=O)c3ccc(Cl)cc3)c(N3CCC(C)CC3)c2c1`, the inhibition amounted to 79%. Consider `COc1ccc(S(=O)(=O)c2cnc3ccc(F)cc3c2N2CCC(C)CC2)cc1OC`, for which the inhibition amounted to 54%. Then `O=S(=O)(c1cccc(Cl)c1)c1cnc2cc(Cl)ccc2c1N1CCOCC1`, with 81%; and `COc1ccc(S(=O)(=O)c2cnc3ccc(C)cc3c2N2CCOCC2)cc1`, with 26%; and `O=S(=O)(c1cccc(F)c1)c1cnc2cc(Cl)ccc2c1N1CCOCC1`, with 32%.

As to `Cc1ccc(S(=O)(=O)c2cnc3ccc(F)cc3c2N2CCOCC2)cc1F`, the inhibition is 28%. As for `O=S(=O)(c1cc(Cl)cc(Cl)c1)c1cnc2ccc(Cl)cc2c1N1CCOCC1`, the inhibition was 14%. Then `Cc1cc(C)cc(S(=O)(=O)c2cnc3ccc(F)cc3c2N2CCOCC2)c1`, with 43%. With `COc1ccc2ncc(S(=O)(=O)c3cc(F)cc(F)c3)c(N3CCOCC3)c2c1`, the inhibition worked out at 3%. `Cc1ccc(S(=O)(=O)c2cnc3cc(Cl)ccc3c2N2CCC(C)CC2)cc1Cl`: the inhibition was 89%. Then `Cc1cc(C)cc(S(=O)(=O)c2cnc3ccc(F)cc3c2N2CCC(C)CC2)c1`, with 83%. With `Cc1ccc2ncc(S(=O)(=O)c3ccc(F)c(Cl)c3)c(N3CCOCC3)c2c1`, the inhibition was 73%.

With `O=S(=O)(c1ccc(F)cc1)c1cnc2ccc(Cl)cc2c1N1CCOCC1`, the inhibition was found to be 6%. The value for `COc1cccc(S(=O)(=O)c2cnc3ccc(Cl)cc3c2N2CCC(C)CC2)c1` was 87%; that for `COc1ccc(S(=O)(=O)c2cnc3cc(F)ccc3c2N2CCOCC2)cc1` was 23%.

Consider `CC1CCN(c2c(S(=O)(=O)c3ccc(F)c(F)c3)cnc3cc(Cl)ccc23)CC1`, for which the inhibition worked out at 90%. The value for `O=S(=O)(c1ccc(Cl)cc1)c1cnc2ccc(F)cc2c1N1CCOCC1` was 78%; that for `Cc1ccc(S(=O)(=O)c2cnc3ccc(Cl)cc3c2N2CCOCC2)cc1C` was 90%. Then `CC1CCN(c2c(S(=O)(=O)c3ccc(F)cc3)cnc3cc(Cl)ccc23)CC1`, with 91%; and `Cc1ccc(S(=O)(=O)c2cnc3ccc(C)cc3c2N2CCC(C)CC2)cc1`, with 82%; and `N#Cc1ccc(S(=O)(=O)c2cnc3c(F)cccc3c2N2CCOCC2)cc1`, with 6%. `Cc1ccc(S(=O)(=O)c2cnc3ccc(F)cc3c2N2CCC(C)CC2)cc1Cl`: the inhibition worked out at 91%. Then `CCN1CCN(c2c(S(=O)(=O)c3ccccc3)cnc3ccccc23)CC1`, with 1.7%; and `NS(=O)(=O)N1CCN(c2c(S(=O)(=O)c3cccc(F)c3)cnc3cc(F)ccc23)CC1`, with 1.9%. Then `CC1CCN(c2c(S(=O)(=O)c3cccc(Cl)c3)cnc3cc(Cl)ccc23)CC1`, with 92%; and `Cc1ccc(S(=O)(=O)c2cnc3ccc(F)cc3c2N2CCC(C)CC2)cc1C`, with 92%. With `O=S(=O)(c1cc(F)cc(F)c1)c1cnc2ccc(F)cc2c1N1CCOCC1`, the inhibition was found to be 3%. On to `CC1CCN(c2c(S(=O)(=O)c3ccccc3)cnc3ccc(F)cc23)CC1`, for which the inhibition was determined as 40%. Then `COc1ccc2ncc(S(=O)(=O)c3cccc(Cl)c3)c(N3CCOCC3)c2c1`, with 12%; and `COc1ccc(S(=O)(=O)c2cnc3cc(Cl)ccc3c2N2CCOCC2)cc1Cl`, with 62%. Turning to `Cc1cc(C)cc(S(=O)(=O)c2cnc3ccc(Cl)cc3c2N2CCC(C)CC2)c1`, the inhibition is 49%. Then `COc1ccc2ncc(S(=O)(=O)c3ccccc3)c(N3CCC(C)CC3)c2c1`, with 64%; and `O=S(=O)(c1cccc(Cl)c1)c1cnc2ccc(F)cc2c1N1CCOCC1`, with 40%; and `COc1ccc(S(=O)(=O)c2cnc3ccc(OC)cc3c2N2CCC(C)CC2)cc1`, with 41%. Then `O=S(=O)(c1cc(F)cc(F)c1)c1cnc2cc(F)ccc2c1N1CCOCC1`, with 47.8 to 48%. The value for `O=S(=O)(c1ccccc1)c1cnc2ccccc2c1N1CCN(c2ccccc2)CC1` was 13.5%; that for `COc1ccc2ncc(S(=O)(=O)c3ccc(OC)c(Cl)c3)c(N3CCOCC3)c2c1` was 9%; that for `COc1ccc(S(=O)(=O)c2cnc3c(F)cccc3c2N2CCOCC2)cc1` was 33%.
